Data on 22 molecules can be found in ChEMBL document CHEMBL4732130, “Synthesis and characterization of 1,2,4-triazolo[1,5-a]pyrimidine-2-carboxamide-based compounds targeting the PA-PB1 interface of influenza A virus polymerase” (Eur J Med Chem, 2021).

pEC50, pIC50: −log10 of the molar value. In brackets after ≈: the same amount, converted by molar mass. Several values for one entry are separate records, joined by “and”; a condition that tells them apart may be missing. Equal entries are not always repeated.

Series [1] in a line: Inhibition of Influenza A virus 6His-tagged PA (239 to 716 residues)/GST-tagged PB1 (1 to 25 residues) expressed in Escherichia coli BL21 pLysS protein-protein interaction using 3,3',5,5'tetramethylbenzedine as substrate by ELISA. (In general: In an ELISA, binding on a coated surface is turned into a signal by an enzyme label.)
The next series deals with Influenza A virus. Description: Antiviral activity against Influenza A virus A/PR/8/34 (H1N1) infected in MDCK cells assessed as reduction in plaque formation treated 1 hr post viral infection and measured after 48 hrs post-infection by toluidine blue staining based plaque reduction assay. The series is classed as functional, organism-based. The conditions noted are these: A/Puerto Rico/8/1934(H1N1).

In the next series the test system is MDCK. The series is described as follows: (§1) Cytotoxicity against dog MDCK cells assessed as reduction in cell viability incubated for 48 hrs by MTT assay. As to conditions: mdck, 48 h. Type of series: cell-based, Canis lupus familiaris. The gist of the method:
(§2)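 MDCK cells seeded at 2 × 10^4/well and grown 24 h, then given serial compound dilutions in DMEM with 10% FBS (DMSO control) for 48 h at 37 °C. MTT (5 mg/mL stock) added for 4 h, cells solubilised overnight, OD read at 620 nm. […] Mean ± SD of ≥3 independent experiments in duplicate.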
On the technique in general: Tetrazolium dyes change colour on reduction, which living cells bring about.

Series [2] is described as follows: Cytotoxicity in dog MDCK cells assessed as reduction in cell viability incubated for 24 to 120 hrs by MTT assay. Type of series: cell-based, Canis lupus familiaris. The conditions noted are these: time 24-120 hrs.
Series [3] can be described thus: as §1. The series is classed as cell-based, Canis lupus familiaris. As to conditions: MDCK cells. In outline: as §2
A short description of series [4]: Equilibrium solubility of the compound in phosphate buffer at pH 7.4 incubated for 2 hrs. The series is classed as physicochemical. The conditions noted are these: for solubility thermodynamic at 2 h: phosphate buffer, pH 7.4; for solubility: buffer, pH 7.4, 2 h, 2 h.
The target of series [5] is RNA-directed RNA polymerase (Influenza A virus (strain A/Puerto Rico/8/1934 H1N1), UniProt P03428+P03431+P03433). The series is described as follows: Inhibition of RdRP activity in Influenza A virus A/PR/8/34 (H1N1) infected in HEK293T cells co-transfected with NP/PA/PB1/PB2/pPolI-Flu-ffLuc/pRL-SV40 incubated for 24 hrs by minireplicon based dual luciferase assay. Type of series: cell-based, Influenza A virus (A/Puerto Rico/8/1934(H1N1)). The gist of the method: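 HEK293T cells (2 × 10^5/well) plated overnight, then calcium-phosphate transfected with PB1, PB2, PA and NP plasmids (100 ng each), pPolI-Flu-ffLuc reporter (50 ng; WSN segment 8 noncoding ends) and pRL-SV40 (50 ng), with compound or DMSO present. Medium replaced at 5 h with compound-containing DMEM. Dual luciferase read at 24 h. Firefly normalised to Renilla, DMSO set as 100% polymerase activity.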

Series [6] is described as follows: Metabolic stability in human liver microsomes assessed as compound remaining at 10 uM preincubated for 5 mins followed by NADPH addition and measured after 60 mins by LC-MS/MS analysis. The series is classed as ADME, Microsome. The conditions noted are these: time 65 min, read-out: Stabilty. In outline: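 Compound at 10 µM preincubated 5 min at 37 °C with human liver microsomes (1 mg/mL) in 0.1 M phosphate, pH 7.4. Reaction started with 2 mM NADPH. Samples taken at 0, 10, 20, 40 and 60 min, quenched in cold acetonitrile containing labetalol internal standard, and centrifuged. Analysed by LC-MS/MS (Q-TOF) for percent unchanged compound and metabolites. Half-life and intrinsic clearance estimated.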

Series [7] is described as follows: Protein binding in human plasma assessed as unbound fraction at 5 uM incubated for 4 hrs by UPLC/MS-MS based rapid equilibrium dialysis method. The series is classed as ADME, cell-free. The gist of the method: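 Compound at 5 µM in human plasma, dialysed against buffer by rapid equilibrium dialysis for 4 h at 37 °C. Chamber aliquots matrix-matched, precipitated with acetonitrile, and quantified by UPLC-MS/MS peak areas.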
(In equilibrium dialysis only unbound substance equilibrates across the membrane.)

Molecule `Cc1cc(-c2ccccc2)n2nc(C(=O)Nc3sc4c(c3C(=O)O)CCCCC4)nc2n1` had a pIC50 in [1] of 4.72. Besides, the negative logarithm of the EC50 (pEC50) in the series with Influenza A virus was 4.30. For the same molecule, in the series with MDCK, the CC50 is greater than 250 µM.

Consider `Cc1cc(-c2ccccc2)n2nc(C(=O)Nc3sc4ccccc4c3C(N)=O)nc2n1`, for which, in series [1], the negative-log IC50 (pIC50) is less than 3.70. For the same molecule, the pEC50 with Influenza A virus was 4.31. In the series with MDCK, the CC50 was greater than 250 µM.

In turn, `Cc1cc(-c2ccccc2)n2nc(C(=O)Nc3sc4c(c3C(=O)Nc3ccccn3)CCCCC4)nc2n1` showed a negative-log IC50 (pIC50) in [1] of 4.64. Moreover, in the series on Influenza A virus, the negative-log EC50 (pEC50) was 4.32. In addition, the half-maximal cytotoxic concentration (CC50) in the series on MDCK is greater than 250 µM.

In series [1], `Cc1cc(-c2ccccc2)nc2nc(C(=O)Nc3c(C(N)=O)sc4ncccc34)nn12` had a pIC50 of less than 3.70. For the same molecule, in the series with Influenza A virus, the pEC50 was 4.37. Besides, the CC50 with MDCK turned out to be 51 µM.

In turn, `Cc1cc(-c2ccccc2)nc2nc(C(=O)Nc3sc4c(c3C(=O)O)CCCCC4)nn12` had a pIC50 in series [1] of 4.74. In the series with Influenza A virus, the negative logarithm of the EC50 (pEC50) is 4.15. In addition, the CC50 in the series with MDCK was greater than 250 µM.

Consider `COc1ccc(C(=O)Nc2nc3n(n2)C(c2ccccc2)C=C(C)N3)cc1` (stereo not given), for which the CC50 in [2] is greater than 250 µM. In addition, in the series on Influenza A virus, the negative logarithm of the EC50 (pEC50) is less than 4.00.

Turning to `Cc1cc(-c2ccccc2)n2nc(C(=O)Nc3sc4c(c3C(N)=O)CCC4)nc2n1`, the pIC50 in [1] is 5.21. The pEC50 with Influenza A virus was 4.66. In addition, the CC50 in the series on MDCK was greater than 250 µM.

Take `Cc1cc(-c2ccccc2)n2nc(C(=O)Nc3ccsc3C(N)=O)nc2n1`: the negative logarithm of the IC50 (pIC50) in series [1] is 4.51. The pEC50 in the series with Influenza A virus is 4.37. Further, in series [3], the cytotoxic concentration (CC50) at 48 h worked out at 250 µM.

As to `Cc1cc(-c2ccccc2)n2nc(C(=O)Nc3c(C(N)=O)sc4c3CCCCC4)nc2n1`, in [1], the negative-log IC50 (pIC50) is less than 3.70. In the series on Influenza A virus, the negative logarithm of the EC50 (pEC50) was less than 4.30. Also, the CC50 in the series on MDCK amounted to 90 µM.

On to `CC(=O)[C@H]1CC[C@H]2[C@@H]3CCC4=CC(=O)CC[C@]4(C)[C@H]3CC[C@]12C` [PROGESTERONE], for which the thermodynamic solubility at 2 h in [4] came to 6.5 µM (≈ 2.04 µg/mL). This lies in the single-digit micromolar range.

In the case of `Cc1cc(-c2ccccc2)nc2nc(C(=O)Nc3nc4ccccc4s3)nn12`, the negative-log IC50 (pIC50) in series [1] was less than 3.70. The CC50 in the series on MDCK is 233 µM.

`Cc1cc(-c2ccccc2)n2nc(C(=O)Nc3sc(C)c(C)c3C(N)=O)nc2n1` gave a pIC50 in series [1] of less than 3.70. Besides, the negative-log EC50 (pEC50) in the series with Influenza A virus was less than 4.30. For the same molecule, the CC50 with MDCK was greater than 250 µM.

Turning to `Cc1cc(-c2ccccc2)n2nc(C(=O)Nc3sc4c(c3C(N)=O)CCCC4)nc2n1`, the negative-log IC50 (pIC50) in series [1] is 4.82. Also, in the series with Influenza A virus, the negative logarithm of the EC50 (pEC50) is 4.49. Besides, the CC50 with MDCK was greater than 250 µM.

On to `Cc1cc(-c2ccccc2)nc2nc(C(=O)Nc3ccccc3C(N)=O)nn12`, for which the results for the pEC50 (in series [5]; in the series with Influenza A virus) were 5.24 and 4.51, respectively. Further, the pIC50 in series [1] was 5.15. The remaining at 1 h, 10 µM in series [6] was found to be 76%. In addition, in series [4], the solubility was 82.2 uM and 30.6 ug ml-1. Further, the Fu in series [7] turned out to be 22.45%. The cytotoxic concentration (CC50) in the series on MDCK is greater than 250 µM.

Regarding `Cc1cc(-c2ccccc2)n2nc(C(=O)Nc3nc4ccccc4s3)nc2n1`, the negative-log IC50 (pIC50) in series [1] was 4.68. Further, in the series with Influenza A virus, the negative-log EC50 (pEC50) is less than 4.30. For the same molecule, the CC50 in the series with MDCK was greater than 250 µM.

In the case of `Cc1cc(-c2ccccc2)n2nc(C(=O)Nc3c(C(N)=O)sc4ncccc34)nc2n1`, in [1], the pIC50 was 5.48. The negative logarithm of the EC50 (pEC50) in the series with Influenza A virus was less than 4.00. In addition, the 50% cytotoxic concentration (CC50) in the series with MDCK is greater than 250 µM.

Consider `Cc1cc(-c2ccccc2)n2nc(C(=O)Nc3ccccc3C(N)=O)nc2n1`, for which the pIC50 in series [1] is 4.96. Also, in series [4], the solubility was 17.6 uM and 6.55 ug ml-1. Besides, the negative logarithm of the EC50 (pEC50) with Influenza A virus is less than 4.00. Also, the CC50 with MDCK is greater than 250 µM.

Consider `NC(=O)c1ncn([C@@H]2O[C@H](CO)[C@@H](O)[C@H]2O)n1` [RIBAVIRIN], for which the pEC50 in series [5] was 4.62; in the series with Influenza A virus it was 5.00. Also, the CC50 at 48 h in [3] was greater than 250 µM.

In series [1], `Cc1cc(-c2ccccc2)n2nc(C(=O)Nc3c(C(N)=O)sc4ccccc34)nc2n1` showed a negative-log IC50 (pIC50) of less than 3.70. Also, the pEC50 in the series on Influenza A virus is 4.66. Besides, in the series on MDCK, the cytotoxic concentration (CC50) is greater than 250 µM.

Turning to `CCC1CCc2c(sc(NC(=O)c3nc4nc(C)cc(-c5ccccc5)n4n3)c2C(N)=O)C1` (stereo not given), in series [1], the negative logarithm of the IC50 (pIC50) was less than 3.70. The pEC50 in the series on Influenza A virus was 4.82. For the same molecule, in the series on MDCK, the CC50 is greater than 250 µM.

Regarding `COc1cc2nc(N3CCN(C(=O)c4ccco4)CC3)nc(N)c2cc1OC` [PRAZOSIN], the solubility (thermodynamic) at 2 h in series [4] was determined as 62.8 µM (≈ 24.1 µg/mL).

In series [1], `Cc1cc(-c2ccccc2)nc2nc(C(=O)Nc3ccsc3C(N)=O)nn12` had a pIC50 of 4.30. Also, the negative-log EC50 (pEC50) with Influenza A virus was less than 4.00. Also, the CC50 in the series with MDCK came out at 240 µM.

The term pIC50 denotes the negative decadic logarithm of the IC50, by convention in mol/L. A higher pIC50 goes with a low IC50. Usually pEC50 stands for the negative decadic logarithm of the EC50, by convention in mol/L. As a reminder, the CC50 is the concentration giving 50% cytotoxicity. The solubility (thermodynamic) is the concentration in solution at equilibrium with solid. A word on the solubility: it is the concentration that dissolves in the medium under given conditions. Higher therefore signals a readily soluble substance.
